Measured values: ChEMBL document CHEMBL3877245 (Eur J Med Chem, 2016)
Calls of active or inactive are those of the source. The rule behind the calls is not given here.

What was measured:
[1] = biological target: T1, Neuronal acetylcholine receptor; alpha4/beta2 (Homo sapiens, UniProt P17787+P43681); assay: Agonist activity at human alpha4beta2 nAChR expressed in human SH-EP1 cells after 9.5 mins by 86Rb+ efflux assay; assay type: cell-based
[2] = biological target: T2, Acetylcholine receptor; alpha1/beta1/delta/gamma (Homo sapiens, UniProt P02708+P07510+P11230+Q07001); assay: Agonist activity at alpha1beta1gammadelta nAChR in human TE671/RD cells after 9.5 mins by 86Rb+ efflux assay; assay type: cell-based
In short: (§1)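 86Rb+ efflux: cells loaded with ~350,000 cpm 86Rb+ at least 4 h (typically overnight), rinsed with efflux buffer pH 7.4 (130 mM NaCl, 5.4 mM KCl, 2 mM CaCl2, 50 mM HEPES, 5 mM glucose). Test drug alone applied 9.5 min. Efflux normalized, after nonspecific subtraction, to specific efflux of fully efficacious carbamylcholine control; nonspecific defined with carbamylcholine plus mecamylamine; EC50 derived.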

[3] = Antagonist activity at alpha3beta4* in human SH-SY5Y cells assessed as reduction in carbamylcholine induced 86Rb+ efflux preincubated for 10 mins followed by carbamylcholine addition measured after 5 mins by Cherenkov counting; assay type: cell-based
In short: (§2)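 Same 86Rb+-loaded cells and pH 7.4 efflux buffer. Cells lysed in 0.1 M NaOH/0.1% SDS and Cerenkov counted. Specific efflux = total minus nonspecific (mecamylamine-blocked); inactivation IC50 derived from inhibition of carbamylcholine response.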

[4] = Antidepressant activity in C57BL6 mouse at 10 mg/kg, ip administered 15 mins prior to testing by SmartCube automated system based method; assay type: functional, organism-based
In short: (§3)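 Male C57 BL6 mice, group-housed 4 per cage, 22 °C, 12 h light-dark. Compound dissolved in water, given i.p. at 10 mL/kg, 15 min before automated SmartCube session; behaviour captured by digital video and classified by computer algorithms into a behavioural signature.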

[5] = biological target: T1, Neuronal acetylcholine receptor; alpha4/beta2; assay: Agonist activity at human (alpha4beta2 )2beta2 expressed in human SH-EP1 cells after 9.5 mins by 86Rb+ efflux assay relative to carbamylcholine; assay type: cell-based
[6] = biological target: T1, Neuronal acetylcholine receptor; alpha4/beta2; assay: Antagonist activity at human alpha4beta2 expressed in human SH-EP1 cells assessed as reduction in carbamylcholine induced 86Rb+ efflux preincubated for 10 mins followed by carbamylcholine addition measured after 5 mins by Cherenkov counting; assay type: cell-based; in short: as §2
[7] = biological target: T1, Neuronal acetylcholine receptor; alpha4/beta2; assay: Agonist activity at human (alpha4beta2 )2alpha4 expressed in human SH-EP1 cells after 9.5 mins by 86Rb+ efflux assay relative to carbamylcholine; assay type: cell-based
[8] = biological target: Neuronal acetylcholine receptor; alpha2/beta4 (Rattus norvegicus, UniProt P12389+P12392); assay: Displacement of [3H]epibatidine from rat alpha2beta4 nAChR by liquid scintillation counting; assay type: protein-complex assay
Sequence of Neuronal acetylcholine receptor; alpha2/beta4 (P12389 whole entry): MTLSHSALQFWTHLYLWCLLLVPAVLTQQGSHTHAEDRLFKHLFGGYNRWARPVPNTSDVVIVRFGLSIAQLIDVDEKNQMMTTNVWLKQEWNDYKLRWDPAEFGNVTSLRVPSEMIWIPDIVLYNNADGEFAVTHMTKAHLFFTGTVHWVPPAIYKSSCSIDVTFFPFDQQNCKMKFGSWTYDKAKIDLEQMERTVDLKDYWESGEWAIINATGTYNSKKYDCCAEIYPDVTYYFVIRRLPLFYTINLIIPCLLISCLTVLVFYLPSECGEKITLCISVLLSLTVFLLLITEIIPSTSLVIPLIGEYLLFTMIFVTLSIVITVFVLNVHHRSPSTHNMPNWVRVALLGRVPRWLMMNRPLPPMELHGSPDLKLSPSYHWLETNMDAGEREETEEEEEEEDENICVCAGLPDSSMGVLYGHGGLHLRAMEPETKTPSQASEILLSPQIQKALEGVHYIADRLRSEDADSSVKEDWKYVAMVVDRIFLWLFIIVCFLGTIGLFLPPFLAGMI
Sequence of Neuronal acetylcholine receptor; alpha2/beta4 (P12392 whole entry): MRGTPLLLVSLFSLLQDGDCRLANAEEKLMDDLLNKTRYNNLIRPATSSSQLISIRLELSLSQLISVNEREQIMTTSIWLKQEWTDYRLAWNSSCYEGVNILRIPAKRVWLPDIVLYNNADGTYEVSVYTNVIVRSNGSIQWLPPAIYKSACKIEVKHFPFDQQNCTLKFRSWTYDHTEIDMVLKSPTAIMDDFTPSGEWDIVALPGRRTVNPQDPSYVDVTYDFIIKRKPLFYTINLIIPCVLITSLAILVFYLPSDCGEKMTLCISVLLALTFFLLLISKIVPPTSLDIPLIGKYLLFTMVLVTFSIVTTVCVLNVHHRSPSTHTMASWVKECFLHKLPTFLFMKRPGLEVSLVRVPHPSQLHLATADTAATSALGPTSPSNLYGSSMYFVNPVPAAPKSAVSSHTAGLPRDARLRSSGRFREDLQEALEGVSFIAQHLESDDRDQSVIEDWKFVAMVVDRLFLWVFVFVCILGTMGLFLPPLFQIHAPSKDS

[9] = biological target: T2, Acetylcholine receptor; alpha1/beta1/delta/gamma; assay: Antagonist activity at alpha1beta1gammadelta nAChR in human TE671/RD cells assessed as reduction in carbamylcholine induced 86Rb+ efflux preincubated for 10 mins followed by carbamylcholine addition measured after 5 mins by Cherenkov counting; assay type: cell-based; in short: as §2
[10] = biological target: Neuronal acetylcholine receptor; alpha3/beta2 (Rattus norvegicus, UniProt P04757+P12390); assay: Displacement of [3H]epibatidine from rat alpha3beta2 nAChR by liquid scintillation counting; assay type: protein-complex assay
Sequence of Neuronal acetylcholine receptor; alpha3/beta2 (P04757 whole entry): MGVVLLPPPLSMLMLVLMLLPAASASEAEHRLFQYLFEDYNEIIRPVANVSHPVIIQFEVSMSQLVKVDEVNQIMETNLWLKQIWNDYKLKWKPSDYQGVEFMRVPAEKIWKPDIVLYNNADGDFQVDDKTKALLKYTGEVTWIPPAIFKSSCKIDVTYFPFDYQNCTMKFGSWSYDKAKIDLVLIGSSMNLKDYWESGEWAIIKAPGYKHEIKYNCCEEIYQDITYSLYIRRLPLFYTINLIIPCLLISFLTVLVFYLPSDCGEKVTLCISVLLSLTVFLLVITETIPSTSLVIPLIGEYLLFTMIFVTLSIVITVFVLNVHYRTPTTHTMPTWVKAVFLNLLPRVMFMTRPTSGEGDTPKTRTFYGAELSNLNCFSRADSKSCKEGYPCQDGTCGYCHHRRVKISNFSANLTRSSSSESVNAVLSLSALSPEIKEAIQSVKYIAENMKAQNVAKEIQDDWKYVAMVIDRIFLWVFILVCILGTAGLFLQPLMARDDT
Sequence of Neuronal acetylcholine receptor; alpha3/beta2 (P12390 whole entry): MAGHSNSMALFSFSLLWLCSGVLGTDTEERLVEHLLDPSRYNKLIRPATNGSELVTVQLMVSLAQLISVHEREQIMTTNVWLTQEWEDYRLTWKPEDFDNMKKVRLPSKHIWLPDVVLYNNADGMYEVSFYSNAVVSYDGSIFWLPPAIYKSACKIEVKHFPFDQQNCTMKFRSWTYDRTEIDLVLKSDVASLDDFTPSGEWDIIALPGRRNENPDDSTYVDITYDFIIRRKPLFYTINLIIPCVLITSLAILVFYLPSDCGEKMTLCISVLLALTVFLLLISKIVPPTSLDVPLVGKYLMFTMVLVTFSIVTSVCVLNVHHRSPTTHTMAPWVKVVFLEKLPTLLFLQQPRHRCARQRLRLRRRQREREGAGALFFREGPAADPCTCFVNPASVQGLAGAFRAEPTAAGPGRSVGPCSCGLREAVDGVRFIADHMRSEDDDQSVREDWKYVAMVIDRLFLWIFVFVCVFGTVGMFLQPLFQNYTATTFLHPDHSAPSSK

[11] = biological target: Neuronal acetylcholine receptor; alpha4/beta4 (Rattus norvegicus, UniProt P09483+P12392); assay: Displacement of [3H]epibatidine from rat alpha4beta4 nAChR by liquid scintillation counting; assay type: protein-complex assay
Sequence of Neuronal acetylcholine receptor; alpha4/beta4 (P09483 whole entry): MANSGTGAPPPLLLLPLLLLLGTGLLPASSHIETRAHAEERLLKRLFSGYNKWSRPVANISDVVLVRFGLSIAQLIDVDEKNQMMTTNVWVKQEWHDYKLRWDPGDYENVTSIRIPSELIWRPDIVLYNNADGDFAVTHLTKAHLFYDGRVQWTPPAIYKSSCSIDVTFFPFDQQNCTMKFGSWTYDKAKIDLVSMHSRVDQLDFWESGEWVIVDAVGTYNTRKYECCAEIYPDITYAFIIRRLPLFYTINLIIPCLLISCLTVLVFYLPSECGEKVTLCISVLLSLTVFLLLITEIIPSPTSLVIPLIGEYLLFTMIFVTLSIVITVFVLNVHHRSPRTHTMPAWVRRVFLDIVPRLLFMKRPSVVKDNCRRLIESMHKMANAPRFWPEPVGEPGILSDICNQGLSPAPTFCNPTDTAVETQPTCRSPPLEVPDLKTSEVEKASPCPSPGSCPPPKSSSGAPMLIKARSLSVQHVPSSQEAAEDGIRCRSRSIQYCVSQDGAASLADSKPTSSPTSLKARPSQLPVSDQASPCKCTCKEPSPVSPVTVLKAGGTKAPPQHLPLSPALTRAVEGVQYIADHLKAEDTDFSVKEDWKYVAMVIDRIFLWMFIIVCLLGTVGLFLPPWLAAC
Sequence of Neuronal acetylcholine receptor; alpha4/beta4 (P12392 whole entry): as the sequence (P12392 whole entry) above

[12] = Agonist activity at alpha3beta4* nAChR in human SH-SY5Y cells after 9.5 mins by 86Rb+ efflux assay; assay type: cell-based; in short: as §1
[13] = biological target: Neuronal acetylcholine receptor; alpha4/beta2 (Rattus norvegicus, UniProt P09483+P12390); assay: Displacement of [3H]epibatidine from rat alpha4beta2 nAChR by liquid scintillation counting; assay type: protein-complex assay
Sequence of Neuronal acetylcholine receptor; alpha4/beta2 (Rattus norvegicus, UniProt P09483+P12390) (P09483 whole entry): as the sequence (P09483 whole entry) above
Sequence of Neuronal acetylcholine receptor; alpha4/beta2 (Rattus norvegicus, UniProt P09483+P12390) (P12390 whole entry): as the sequence (P12390 whole entry) above

[14] = biological target: Neuronal acetylcholine receptor; alpha2/beta2 (Rattus norvegicus, UniProt P12389+P12390); assay: Displacement of [3H]epibatidine from rat alpha2beta2 nAChR by liquid scintillation counting; assay type: protein-complex assay
Sequence of Neuronal acetylcholine receptor; alpha2/beta2 (P12389 whole entry): as the sequence (P12389 whole entry) above
Sequence of Neuronal acetylcholine receptor; alpha2/beta2 (P12390 whole entry): as the sequence (P12390 whole entry) above

[15] = biological target: Neuronal acetylcholine receptor; alpha3/beta4 (Rattus norvegicus, UniProt P04757+P12392); assay: Displacement of [3H]epibatidine from rat alpha3beta4 nAChR by liquid scintillation counting; assay type: protein-complex assay
Sequence of Neuronal acetylcholine receptor; alpha3/beta4 (P04757 whole entry): as the sequence (P04757 whole entry) above
Sequence of Neuronal acetylcholine receptor; alpha3/beta4 (P12392 whole entry): as the sequence (P12392 whole entry) above

[16] = Displacement of [3H]epibatidine from rat forebrain alpha4beta2* nAChR by liquid scintillation counting
[17] = biological target: alpha3beta4 nAChR (neuronal acetylcholine receptor alpha3/beta4) (Rattus norvegicus, UniProt P04757+P12392); assay: Displacement of [3H]epibatidine from rat alpha3beta4 nAChR at 10 uM by liquid scintillation counting; conditions: probe [3H]epibatidine
Sequence of alpha3beta4 nAChR (neuronal acetylcholine receptor alpha3/beta4) (P04757 whole entry): as the sequence (P04757 whole entry) above
Sequence of alpha3beta4 nAChR (neuronal acetylcholine receptor alpha3/beta4) (P12392 whole entry): as the sequence (P12392 whole entry) above

[18] = Antidepressant activity in C57BL6 mouse at 5 mg/kg, ip administered 15 mins prior to testing by SmartCube automated system based method; assay type: functional, organism-based; in short: as §3
[19] = Antidepressant activity in po dosed BALB/cJ mouse assessed as decrease in immobility time administered 30 mins and measured over 6 mins by classical Porsolt's forced swim test; assay type: functional, organism-based
In short: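 Male BALB/cJ mice, 8–10 weeks, dosed po in water (10 mL/kg) at 1 and 10 mg/kg; water vehicle, sertraline 20 mg/kg ip as positive control. 30 min later placed in 1 L beaker with 12 cm of 23 °C water; immobility recorded over 6-min trial, total time analysed by ANOVA.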

T1 sequence (P17787 whole entry): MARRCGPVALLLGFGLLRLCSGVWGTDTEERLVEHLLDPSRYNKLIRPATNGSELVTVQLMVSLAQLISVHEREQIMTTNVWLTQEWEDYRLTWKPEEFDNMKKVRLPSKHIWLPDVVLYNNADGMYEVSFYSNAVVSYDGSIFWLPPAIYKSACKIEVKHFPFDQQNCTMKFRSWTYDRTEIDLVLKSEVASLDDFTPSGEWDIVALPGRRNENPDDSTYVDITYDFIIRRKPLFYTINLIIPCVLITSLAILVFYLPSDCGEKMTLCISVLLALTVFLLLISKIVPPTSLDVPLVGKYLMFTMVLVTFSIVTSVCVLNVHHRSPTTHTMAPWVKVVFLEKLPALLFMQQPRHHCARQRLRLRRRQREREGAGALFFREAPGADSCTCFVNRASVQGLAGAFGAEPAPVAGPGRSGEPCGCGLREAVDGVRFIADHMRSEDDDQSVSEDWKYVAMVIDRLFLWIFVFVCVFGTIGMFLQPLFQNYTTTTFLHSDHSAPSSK
T1 sequence (P43681 whole entry): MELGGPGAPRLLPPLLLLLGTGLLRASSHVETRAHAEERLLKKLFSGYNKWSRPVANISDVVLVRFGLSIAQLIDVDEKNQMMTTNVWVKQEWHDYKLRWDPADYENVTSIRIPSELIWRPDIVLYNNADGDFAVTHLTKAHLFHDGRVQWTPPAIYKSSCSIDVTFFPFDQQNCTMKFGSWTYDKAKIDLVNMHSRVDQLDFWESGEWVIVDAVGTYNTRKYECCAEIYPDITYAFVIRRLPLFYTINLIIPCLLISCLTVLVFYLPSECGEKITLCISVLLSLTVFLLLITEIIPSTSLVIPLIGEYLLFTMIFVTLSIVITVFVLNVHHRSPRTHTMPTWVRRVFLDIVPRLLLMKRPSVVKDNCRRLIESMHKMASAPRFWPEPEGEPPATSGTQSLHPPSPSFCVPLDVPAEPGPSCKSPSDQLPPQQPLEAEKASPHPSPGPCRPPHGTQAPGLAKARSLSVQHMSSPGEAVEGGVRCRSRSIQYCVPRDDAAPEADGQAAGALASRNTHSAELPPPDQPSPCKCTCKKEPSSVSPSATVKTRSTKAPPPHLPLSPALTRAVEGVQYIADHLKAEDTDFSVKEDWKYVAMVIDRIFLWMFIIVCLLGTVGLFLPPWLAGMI

Structure (SMILES) | EC50 [1] [nM] | EC50 [2] [nM] | IC50 [3] [nM] | Efficacy [5] [%] | Efficacy [6] [%] | IC50 [6] [nM] | Efficacy [7] [%] | Ki [8] [nM] | IC50 [9] [nM] | Ki [10] [nM] | Ki [11] [nM] | EC50 [12] [nM] | Ki [13] [nM] | Ki [14] [nM] | Ki [15] [nM] | Ki [16] [nM] | also measured
COCC[C@@H]1C[C@H]1c1cncc(N2CCCNCC2)c1 | 17.1 | > 10000 | > 10000 | 63 | 79 | 15.7 | -5.6 | 256 | > 10000 | 15.8 | 168 | > 10000 | 0.5 | 0.3 | > 10000 | 2.7 | Activity [4]: Active
CN1CCCN(c2cncc(-c3cc(CCO)no3)c2)CC1 |  | > 10000 | > 10000 |  |  |  |  | > 10000 | > 10000 | 1040 | 4940 | > 10000 |  | 46.3 |  |  | inhibition at 10 µM [17]: < 50%
COCC[C@@H]1C[C@H]1c1cncc(N2C[C@@H]3C[C@H]2CN3)c1 |  | > 10000 | > 10000 |  |  |  |  |  | > 10000 | 617 | 8450 | > 10000 |  | 43.1 |  |  | 
OCCc1cc(-c2cncc(N3CCCNCC3)c2)on1 | 30.9 | > 10000 | > 10000 | 58 | 68 | 50.8 | -5 | 331 | > 10000 | 42 | 67.6 | > 10000 | 0.8 | 0.8 | 8100 | 3.5 | Activity [4]: Active
COCC[C@H]1C[C@@H]1c1cncc(N2C[C@@H]3C[C@H]2CN3)c1 |  | > 10000 | > 10000 |  |  |  |  | 4810 | > 10000 | 141 | 1340 | > 10000 |  | 3.1 |  |  | 
c1cncc(N2CCCNCC2)c1 |  |  |  |  |  |  |  | 62 |  | 5.1 | 71.6 |  | 3.4 | 1.1 | 366 | 3.3 | 
c1cncc(N2CC3CC2CN3)c1 (stereo not drawn) |  |  |  |  |  |  |  | 15.2 |  | 3.1 | 7.7 |  | 1 | 0.3 | 64.6 | 0.8 | 
COCC[C@H]1C[C@@H]1c1cncc(N2CCCN(C)CC2)c1 | > 1000 | > 10000 | > 10000 |  |  | > 1000 |  |  | > 10000 | 681 | 4810 | > 10000 | 25.4 | 18.1 |  | 33.8 | pEC50 ([1]; sh-ep1): < 6; pIC50 ([6]; sh-ep1): < 6
COCC[C@H]1C[C@@H]1c1cncc(N2CCCNCC2)c1 | 15.9 | > 10000 | > 10000 | 81 | 74 | 16 | -9.3 | 460 | > 10000 | 17 | 151 | > 10000 | 0.7 | 0.3 | > 10000 | 2.7 | Activity [18]: Active; Activity [19]: Dose-dependent effect
